Bioassay records as filed in PubChem BioAssay.
This is a sample that favours compounds with a hit; in the whole collection about 0.79% have one here.
mIAP block: inhibitors of mouse IAP, primary screen, biochemical, luminescence, uHTS; purified mouse IAP, CDP-Star luminescence, 30 min; intestinal alkaline phosphatase [Mus musculus]; inhibition, % at 10 µM; 330,000 compounds, 0.2% hits;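 active = inhibition of at least 40% at 10 µM in the primary screen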;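 note: plate controls were DMSO with enzyme for no effect and no enzyme wells for full effect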
hIAP block: human IAP inhibitors, primary screen, biochemical, luminescence, uHTS | Intestinal-type alkaline phosphatase (Homo sapiens), P09923 | purified IAP, CDP-Star luminescence, 30 min | inhibition, % at 10 µM | 330,000 compounds, 0.12% hits | AID 2544, 2010;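 active = inhibition reaching a set limit with compound at 10 µM in the primary screen, cut at about 35% in these data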;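 note: plate controls were DMSO wells with enzyme for no effect and no-enzyme buffer wells for full effect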
Target sequence (P09923 whole entry, looked up): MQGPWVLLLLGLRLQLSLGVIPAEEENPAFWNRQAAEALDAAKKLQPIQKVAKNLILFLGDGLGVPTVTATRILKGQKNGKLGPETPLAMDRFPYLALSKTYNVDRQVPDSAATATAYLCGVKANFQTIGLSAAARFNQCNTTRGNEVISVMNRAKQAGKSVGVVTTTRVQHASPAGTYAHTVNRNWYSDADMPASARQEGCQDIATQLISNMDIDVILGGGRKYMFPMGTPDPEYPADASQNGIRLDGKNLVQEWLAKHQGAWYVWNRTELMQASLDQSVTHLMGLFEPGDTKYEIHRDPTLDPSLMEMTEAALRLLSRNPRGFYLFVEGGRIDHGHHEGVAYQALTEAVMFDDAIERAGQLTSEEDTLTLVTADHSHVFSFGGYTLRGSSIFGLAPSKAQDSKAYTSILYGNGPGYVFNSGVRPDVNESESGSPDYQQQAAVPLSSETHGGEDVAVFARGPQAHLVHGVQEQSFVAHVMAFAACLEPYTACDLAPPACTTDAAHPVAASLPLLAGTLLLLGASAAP
bIAP activator: bovine intestinal alkaline phosphatase activators, primary screen, biochemical, bovine IAP, CDP-star luminescence; alkaline phosphatase, intestinal [Bos taurus]; purified bovine IAP, 30 min; active compounds read high; fold of DMSO-control signal, blank-subtracted; activation factor at 20 µM; 200,000 compounds, 0.17% hits; AID 1016, 2008;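 active = activation factor of 2 or more at 20 µM, a signal rise over negative controls twice the positive control's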
mIAP act: activators of mouse IAP, primary screen, biochemical, luminescence, uHTS. 330,000 compounds, 0.24% hits. muIAP, CDP-Star luminescence, 30 min; active compounds read high; 1 = vehicle-only enzyme signal, 0 = enzyme-free wells. activation factor at 10 µM. AID 2805, 2010;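 active = activation factor of at least 2 at 20 µM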
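Assay system: mouse IAP enzyme; reagent: chemiluminescent substrate CDP-Star; dosing: test compounds delivered from DMSO solution; schedule: 30 min at room temperature; measured by: luminescence from enzymatic CDP-Star hydrolysis; controls: DMSO-only wells and no-enzyme negative control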
hIAP activ: human IAP activators, primary screen, biochemical, luminescence, uHTS; Intestinal-type alkaline phosphatase (Homo sapiens), P09923; purified human IAP, CDP-Star luminescence, 30 min; active compounds read high; 1 = vehicle-only enzyme, 0 = enzyme-free background; activation factor at 10 µM; 330,000 compounds, 0.16% hits; AID 2524, 2010;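 active = activation factor of the enzyme at least 2-fold when tested at 20 µM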
bIAP inhibitor: bovine intestinal alkaline phosphatase inhibitors, primary screen, selectivity assay for TNAP inhibitor project, biochemical, bovine IAP, CDP-star luminescence. 190,000 tested, under 10 active. purified bovine IAP, 30 min. inhibition, % at 20 µM. alkaline phosphatase, intestinal [Bos taurus];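 active = over 50% inhibition of intestinal alkaline phosphatase at 20 µM in the single-dose screen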
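Incubation: 30 min reaction at room temperature / Material: purified bovine intestinal alkaline phosphatase (IAP) enzyme / Input: enzyme at 1/65,000,000 dilution / Dosing: 20 µM single dose / Signal: CDP-star luminescence signal / Reagent: CDP-star chemiluminescent phosphatase substrate, 30 µM final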
hIAP act conf: human IAP activators, confirmation, biochemical, luminescence, single concentration, uHTS hits. shares compounds with hIAP activ. purified IAP, CDP-Star luminescence, 30 min; active compounds read low. activation (%Activity, negative = activation), % at 8.3 µM. 880 compounds, 10% hits. AID 434926, 2010;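 active = at least twofold enzyme activation in any of six single-dose repeats, which the averaged readout prints as negative percent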
* marks the source's active call; other numbers are inactive results; · = no result shown.

SMILES	mIAP block	hIAP block	bIAP activator	mIAP act	hIAP activ	bIAP inhibitor	hIAP act conf
Cc1ccc(C(=O)/C=C/c2ccc3ncccc3c2)cc1	6	-1	·	0.94	1	·	·
CCC1CCCCN1C1Sc2ccc(C(=O)OC)cc2NC1=O (stereo unspecified)	-8	-100	1.1	1.1	2*	-9	-69*
CCOc1ccc(Cn2c(=O)oc3ccccc32)cc1	4	11	·	0.95	0.89	·	·
CN(CC(=O)Nc1ccccc1Cl)C(=O)COC(=O)c1cnccn1	-3	35*	·	1	0.65	·	-1
O=C(N/N=C/c1ccccn1)c1cc(-c2ccc3ccccc3c2)n[nH]1	7	-125	0.8	0.93	2.2*	18	-30
CC(/C=C/c1ccccc1)=N\Nc1nc2c(c(=O)[nH]c(=O)n2C)n1CCO	9	12	·	0.91	0.88	·	·
COc1cc(/C=C2/SC(=Nc3ccc(O)cc3)NC2=O)cc(OC)c1O	12	19	0.9	0.88	0.81	12	·
CSCCC(NS(=O)(=O)c1ccc(C)cc1)C(=O)NNC(=O)c1csc(N2CCOCC2)n1 (stereo unspecified)	32	-103	·	0.68	2*	·	48
COc1cc(OC)cc(C(=O)NNC(=O)c2nn(C)c(=O)c3ccccc23)c1	-4	-106	·	1	2.1*	·	23
CCCCCCc1nc(C(N)=O)c2[nH]c(=O)n(-c3ccccc3F)c2n1	-9	-110	·	1.1	2.1*	·	-15
O=C(N/N=C/c1ccccn1)c1cc(C2CC2)[nH]n1	21	-110	1.6	0.79	2.1*	-59	-22
Cc1occc1C(=O)NNC(=S)Nc1cccc([N+](=O)[O-])c1	9	-111	1.2	0.91	2.1*	-23	-7
O=C(C1CCN(S(=O)(=O)c2ccccc2)CC1)N1CCOCC1	9	40*	0.9	0.91	0.6	10	-26
O=C(N/N=C/c1ccc(O)c(O)c1)c1cc(-c2ccccc2)nc2ccccc12	29	78*	·	0.71	0.22	·	27
O=C(CCCSc1nc(-c2ccco2)cc(C(F)(F)F)n1)NCc1cccs1	5	37*	0.9	0.95	0.63	7	-29
O=C(N/N=C/c1ccncc1)c1nc2ccccc2c(=O)[nH]1	-19	-170	·	1.2	2.7*	·	7
CCN(CC(=O)NCc1ccc(F)cc1)C(=O)CN1CCN(c2ccc(OC)cc2)CC1	4	-14	·	0.96	1.1	·	·
Cc1nn(Cc2ccc(Cl)cc2Cl)c(C)c1NC(=O)c1sc2ccccc2c1Cl	4	1	0.9	0.96	0.99	13	·
CC1=NN(c2ccc(C)cc2)C(=O)/C1=C/c1ccc(-c2cc([N+](=O)[O-])ccc2O)o1	33	4	·	0.67	0.96	·	·
CCOc1ccc(NC(=O)CCC(=O)NNC(=O)COc2ccc(C)cc2Br)cc1	49*	-96	·	0.51	2	·	·
CC(=O)Nc1nc(-c2ccc(Br)s2)cs1	8	-120	0.6	0.92	2.2*	38	6
O=C(O)COc1ccc2c3c(c(=O)oc2c1)CCCC3	-2	0	1	1	1	-4	·
COc1ccc(-n2nc3ccc(NS(C)(=O)=O)cc3n2)cc1Cl	-9	38*	0.9	1.1	0.62	6	1
COC(=O)c1cc(NC(=O)Cn2nc(C)n3cccc3c2=O)cc(C(=O)OC)c1	-4	39*	·	1	0.61	·	-4
OCCC1CN(Cc2nc3ccccc3[nH]2)CCN1C1CCCC1 (stereo unspecified)	2	0	1	0.98	1	-5	·
SMILES	mIAP block	hIAP block	bIAP activator	mIAP act	hIAP activ	bIAP inhibitor	hIAP act conf
N/N=C(\c1ccccc1)C12CN3CN(CN(C3)C1)C2	-1	-24	1.6	1	1.2	-63	·
CC(C)OCCCN1CN(S(=O)(=O)c2cccs2)c2nc3ccccc3nc21	-1	-2	·	1	1	·	·
CCc1cc(-c2n[nH]c(C)c2-c2nc3ccccc3s2)c(O)cc1OCC(=O)NN	-15	-130	2*	1.1	2.3*	-103	-9
COc1ccc(NC(=O)/C(C#N)=C\c2cc(C)n(-c3ccc4c(c3)OCO4)c2C)cc1	14	-108	0.9	0.86	2.1*	9	-56
C[n+]1ccn(CC(=O)c2ccc(Br)cc2)c1	6	-2	1	0.94	1	-4	·
Cc1cccc(-n2ncc3c(NNC(=O)c4ccco4)ncnc32)c1	4	-247	·	0.96	3.5*	·	-74*
O=C(NC(=S)NNC(=O)c1ccco1)c1ccccc1	27	-103	·	0.73	2*	·	21
COc1ccc(/C=N/NC(=O)c2ccc(O)cc2O)cc1CSc1ccccn1	30	0	1.1	0.7	1	-14	·
COc1ccc(C(=O)NC(=S)Nc2nc(-c3ccc(OC)c(Br)c3)cs2)cc1Br	16	38*	·	0.84	0.62	·	1
CCCCOc1cccc(C2/C(=C(\O)c3ccc4c(c3)OCCO4)C(=O)C(=O)N2CCN2CCOCC2)c1 (stereo unspecified)	-1	42*	·	1	0.58	·	-91*
CCOC(=O)c1cccnc1SCC(=O)N(C)c1ccccc1	1	39*	1	0.99	0.61	1	-64
CC(=O)c1ccc(OCc2ccc(C(=O)c3ccccc3)cc2)cc1	0	-3	1.1	1	1	-10	·
COc1ccc(NC(=O)Nc2cc(C)ccc2OC)cc1	-3	2	0.9	1	0.98	11	·
Cc1ccc(S(=O)(=O)NC(CC(C)C)C(=O)NCCCn2nc(C)cc2C)cc1 (stereo unspecified)	-14	0	·	1.1	1	·	·
O=C(Nc1ccc(NC(=O)c2ccc(Cl)c(S(=O)(=O)N3CCOCC3)c2)cc1)c1ccccc1	-6	-15	·	1.1	1.2	·	·
O=C1C2CC=CCC2C(=O)N1c1n[nH]c(-c2ccccc2)n1 (stereo unspecified)	2	92*	0.1	0.97	0.08	·	-46
c1ccc2c(CN3CCSCC3)cccc2c1	10	10	·	0.9	0.9	·	·
O=C(NC1CCN(C(=O)Nc2cccc(Cl)c2)CC1)C1CCCCC1	-9	-17	·	1.1	1.2	·	·
Cn1nnnc1SCC(=O)Nc1ccccc1-c1ccccc1	8	38*	0.9	0.93	0.62	9	-2
c1ccc(Nc2ccnc(Nc3ccccc3)n2)cc1	-11	-177	·	1.1	2.8*	·	-44*
CC(C)c1ccc(/C=C(\NC(=O)c2ccccc2)C(=O)NCCN2CCOCC2)cc1	-4	-21	·	1	1.2	·	·
